Laboratory results reported in ChEMBL document CHEMBL4316642, “Discovery of 1,4-Naphthoquinones as a New Class of Antiproliferative Agents Targeting GPR55” (ACS Med Chem Lett, 2019).
pEC50: −log10 of the molar value. Active and inactive are the calls of the source. The rule behind the calls is not given here.

Legend:
Type in all cases: cell-based
MCF-10A = assay: Cytotoxicity in human MCF10A cells assessed as reduction in cell viability incubated for 24 hrs by MTT assay
Procedure, shortened: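 EC50 from MTT viability after 24 h exposure; values in micromolar, mean of triplicate (n = 3) determinations. MCF10A described as […]; MDA-MB-231 noted as GPR55-overexpressing.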

[1] = Cytotoxicity in human PBMC assessed as cell viability at 100 uM incubated for 24 to 48 hrs hrs by trypan blue dye exclusion assay; details: PBMC (peripheral blood mononuclear cells), read-out: Activity
Procedure, shortened: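 Peripheral blood mononuclear cells exposed at 100 μM for 24 or 48 h; viability scored by trypan blue dye exclusion, reported as percent viable cells.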

[2] = biological target: G-protein coupled receptor 55 (Homo sapiens) (UniProt Q9Y2T6); assay: Inverse agonist activity at GPR55 in human MDA-MB-231 cells assessed as reduction in cell viability at 5 uM incubated for 24 hrs by MTT assay
Chain of G-protein coupled receptor 55 (Homo sapiens) (Q9Y2T6 whole entry): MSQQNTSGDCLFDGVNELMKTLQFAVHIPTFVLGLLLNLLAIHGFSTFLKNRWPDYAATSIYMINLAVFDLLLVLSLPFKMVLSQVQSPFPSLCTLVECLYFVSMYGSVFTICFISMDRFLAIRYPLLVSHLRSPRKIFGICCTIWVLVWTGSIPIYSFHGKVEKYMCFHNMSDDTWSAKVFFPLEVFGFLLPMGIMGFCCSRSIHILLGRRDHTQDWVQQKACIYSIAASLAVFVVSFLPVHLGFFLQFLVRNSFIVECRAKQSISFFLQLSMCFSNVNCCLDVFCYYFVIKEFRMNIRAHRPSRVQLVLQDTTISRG

[3] = biological target: G-protein coupled receptor 55 (Homo sapiens) (UniProt Q9Y2T6); assay: Inverse agonist activity at GPR55 in human MDA-MB-468 cells assessed as reduction in cell viability at 5 uM incubated for 24 hrs by MTT assay
[4] = biological target: G-protein coupled receptor 55 (Homo sapiens) (UniProt Q9Y2T6); assay: Inverse agonist activity at GPR55 in human MCF7 cells assessed as reduction in cell viability at 5 uM incubated for 24 hrs by MTT assay
[5] = biological target: G-protein coupled receptor 55 (Homo sapiens) (UniProt Q9Y2T6); assay: Inverse agonist activity at GPR55 in human T47D cells assessed as reduction in cell viability at 5 uM incubated for 24 hrs by MTT assay
[6] = biological target: G-protein coupled receptor 55 (Homo sapiens) (UniProt Q9Y2T6); assay: Inverse agonist activity at GPR55 in human MDA-MB-231 cells assessed as reduction in cell viability at 5 uM treated 30 mins after 10 uM GPR55 selective antagonist CID16020046 treatment followed by incubation for 24 hrs by MTT assay
Procedure, shortened: (§1)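 Cells pretreated with GPR55 antagonist CID16020046 for 30 min before test compound addition; proliferation compared against DMSO-treated cells.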

[7] = biological target: G-protein coupled receptor 55 (Homo sapiens) (UniProt Q9Y2T6); assay: Inverse agonist activity at GPR55 in human MDA-MB-468 cells assessed as reduction in cell viability at 5 uM treated 30 mins after 10 uM GPR55 selective antagonist CID16020046 treatment followed by incubation for 24 hrs by MTT assay; procedure, shortened: as §1
[8] = biological target: G-protein coupled receptor 55 (Homo sapiens) (UniProt Q9Y2T6); assay: Inverse agonist activity at GPR55 in human MCF7 cells assessed as reduction in cell viability at 5 uM treated 30 mins after 10 uM GPR55 selective antagonist CID16020046 treatment followed by incubation for 24 hrs by MTT assay; procedure, shortened: as §1
[9] = biological target: G-protein coupled receptor 55 (Homo sapiens) (UniProt Q9Y2T6); assay: Inverse agonist activity at GPR55 in human T47D cells assessed as reduction in cell viability at 5 uM treated 30 mins after 10 uM GPR55 selective antagonist CID16020046 treatment followed by incubation for 24 hrs by MTT assay

SMILES	pEC50 (MCF-10A)	viability at 100 µM [1] [%]	Activity [2]	Activity [3]	Activity [4]	Activity [5]	Activity [6]	Activity [7]	Activity [8]	Activity [9]
O=C1C(Cl)=C(N2CCCCC2)C(=O)c2c(O)ccc(O)c21	5.60	65	–	–	–	–	–	–	–	–
O=C1C(Cl)=C(N2CCOCC2)C(=O)c2c(O)ccc(O)c21	5.43	70	Active	Active	Active	inactive	inactive	inactive	inactive	inactive
